The text below walks through data of ChEMBL document CHEMBL3244172, “Easily hydrolyzable, water-soluble derivatives of (+/-)-alpha-5-[1-(indol-3-yl)ethyl]-2-methylamino-delta2-thiazoline-4-one, a novel antiviral compound” (J Med Chem, 1979).

In series [1] the test system is Mustela putorius furo. Kind of series: Toxicity in ferret infected with Influenza A virus Port Chalmers/1/73 (H3N2) assessed as change in body weight at 13 mg/kg administered intranasally 7 times on day 0 and 9 times on day 1 to day 3 measured after 7 days relative to untreated control. The note with it: in vivo, inhaled_or_intranasal, 168 h. Also on record: dose 13 mg/kg. It counts as organism-based. Summed up:
(§1)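 Infected ferrets (700–1500 g, groups of three, untreated controls) were dosed intranasally each hour with 0.2 mL of a 50 mg/mL solution in distilled water: 7 doses on day 0 and 9 on days +1 to +3. Body weight was recorded throughout and expressed as % change.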

Series [2] has as its system Mustela putorius furo. Kind of series: Toxicity in ferret infected with Influenza A virus Port Chalmers/1/73 (H3N2) assessed as change in body weight at 8 mg/kg administered intranasally 7 times on day 0 and 9 times on day 1 to day 3 measured after 7 days relative to untreated control. The note with it: in vivo, inhaled_or_intranasal, 168 h. Also on record: dose 8 mg/kg. It counts as organism-based. Summed up: as §1

Series [3] has as its system Mustela putorius furo. Kind of series: Toxicity in ferret infected with Influenza A virus Port Chalmers/1/73 (H3N2) assessed as change in body weight at 16 mg/kg administered intranasally 7 times on day 0 and 9 times on day 1 to day 3 measured after 7 days relative to untreated control. The note with it: in vivo, inhaled_or_intranasal, 168 h. Further details: dose 16 mg/kg. It counts as organism-based. Summed up:
as §1

Series [4] concerns Influenza A virus. Nature of the series: Antiviral activity against Influenza A virus Port Chalmers/1/73 (H3N2) infected in ferret assessed as reduction in rectal temperature at 8 to 16 mg/kg administered intranasally 7 times on day 0 and 9 times on day 1 to day 3 relative to untreated control. It counts as functional. The note with it: dose mg/kg 8-16. Summed up:
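Infected ferrets (700–1500 g, groups of three, untreated controls) received hourly intranasal 0.2 mL of a 50 mg/mL aqueous solution: 7 doses on day 0 and 9 on days +1 to +3. Rectal temperature was recorded and readings >39.5 °C and >40.0 °C were counted on days +1 to +4.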

Series [5] has as its system Influenza A virus. Nature of the series: Antiviral activity against Influenza A virus Port Chalmers/1/73 (H3N2) infected in ferret assessed as reduction in viral excretion by measuring hemagglutination units per ml at 13 mg/kg administered intranasally 7 times on day 0 and 9 times on day 1 to day 2 measured on day 2 relative to untreated control. Type of series: functional. Summed up:
(§2)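 Ferrets (700–1500 g, groups of three, untreated control group) were infected intranasally on day 0. Unanaesthetized animals received 0.2 mL of a 50 mg/mL solution in distilled water intranasally, from 2 h post-infection, hourly: 7 doses on day 0 and 9 daily on days +1 to +3. Nasal washings were titrated for hemagglutination with 0.5% washed chicken erythrocytes (HAU/mL) on days +2 to +4.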

In series [6] the test system is Influenza A virus. Nature of the series: Antiviral activity against Influenza A virus Port Chalmers/1/73 (H3N2) infected in ferret assessed as reduction in viral excretion by measuring hemagglutination units per ml at 13 mg/kg administered intranasally 7 times on day 0 and 9 times on day 1 to day 3 measured on day 3 relative to untreated control. It counts as functional. Summed up:
as §2

Series [7] deals with Influenza A virus. Kind of series: Antiviral activity against Influenza A virus Port Chalmers/1/73 (H3N2) infected in ferret assessed as reduction in viral excretion by measuring hemagglutination units per ml at 13 mg/kg administered intranasally 7 times on day 0 and 9 times on day 1 to day 3 measured on day 4 relative to untreated control. Type of series: functional. Summed up: as §2

Series [8] has as its system Influenza A virus. Kind of series: Antiviral activity against Influenza A virus Port Chalmers/1/73 (H3N2) infected in ferret assessed as reduction in viral excretion by measuring hemagglutination units per ml at 8 mg/kg administered intranasally 7 times on day 0 and 9 times on day 1 to day 2 measured on day 2 relative to untreated control. It counts as functional. Summed up:
as §2

In series [9] the test system is Influenza A virus. Kind of series: Antiviral activity against Influenza A virus Port Chalmers/1/73 (H3N2) infected in ferret assessed as reduction in viral excretion by measuring hemagglutination units per ml at 8 mg/kg administered intranasally 7 times on day 0 and 9 times on day 1 to day 3 measured on day 4 relative to untreated control. Type of series: functional. The gist of the method: as §2

Series [10] relates to Influenza A virus. Kind of series: Antiviral activity against Influenza A virus Port Chalmers/1/73 (H3N2) infected in ferret assessed as reduction in viral excretion by measuring hemagglutination units per ml at 16 mg/kg administered intranasally 7 times on day 0 and 9 times on day 1 to day 2 measured on day 2 relative to untreated control. It counts as functional. The gist of the method:
as §2

Series [11] deals with Influenza A virus. Kind of series: Antiviral activity against Influenza A virus Port Chalmers/1/73 (H3N2) infected in ferret assessed as reduction in viral excretion by measuring hemagglutination units per ml at 16 mg/kg administered intranasally 7 times on day 0 and 9 times on day 1 to day 3 measured on day 3 relative to untreated control. It counts as functional. The gist of the method: as §2

Series [12] relates to Influenza A virus. Kind of series: Antiviral activity against Influenza A virus Port Chalmers/1/73 (H3N2) infected in ferret assessed as reduction in viral excretion by measuring hemagglutination units per ml at 16 mg/kg administered intranasally 7 times on day 0 and 9 times on day 1 to day 3 measured on day 4 relative to untreated control. It counts as functional. Summed up:
as §2

The nature of series [13]: Solubility in water. Type of series: physicochemical. The note with it: buffer.
A short description of series [14]: Stability in unbuffered aqueous solutions at pH >6 assessed as compound hydrolysis. Type of series: physicochemical. The note with it: unbuffered aqueous solution.
Series [15] can be described thus: Stability in unbuffered aqueous solutions at pH >6 assessed as compound decarboxylation. It counts as physicochemical.
In series [16] the test system is Influenza A virus. Nature of the series: Antiviral activity against Influenza A virus Port Chalmers/1/73 (H3N2) infected in MDCK cells at 1 mg/ml by agar diffusion method. The note with it: read-out: DIZ. Type of series: functional. Summed up:
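Agar diffusion: compounds were diluted to 1 mg/mL in Eagle's MEM from stocks of 10 mg/mL in water or 100 mg/mL in DMSO. 0.02 mL went into 6 mm wells cut in the agar overlay above infected monolayers (influenza in MDCK, Coxsackie B1 in HeLa). Read-out was the diameter (mm) of the plaque-free inhibition zone around each well.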

The subject of series [17] is Influenza A virus. Nature of the series: Antiviral activity against Influenza A virus Port Chalmers/1/73 (H3N2) infected in MDCK cells assessed as plaque reduction after 3 days by agar diffusion method. It counts as functional. The gist of the method: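 Plaque reduction: varying compound concentrations were put in the agar overlay above infected monolayers. Coxsackie B1/HeLa was incubated 42 h at 37 °C; influenza/MDCK 3 days at 33 °C. PDD50 is the lowest concentration giving ≥50% fewer plaques than untreated controls.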

The subject of series [18] is Mustela putorius furo. Kind of series: Toxicity in ferret infected with Influenza A virus Port Chalmers/1/73 (H3N2) assessed as change in body weight at 7 mg/kg administered intranasally 7 times on day 0 and 9 times on day 1 to day 3 measured after 7 days relative to untreated control. The note with it: in vivo, inhaled_or_intranasal, 168 h. Type of series: organism-based. Further details: dose 7 mg/kg. The gist of the method:
as §1

Series [19] concerns Mustela putorius furo. Kind of series: Toxicity in ferret infected with Influenza A virus Port Chalmers/1/73 (H3N2) assessed as change in body weight at 14 mg/kg administered intranasally 7 times on day 0 and 9 times on day 1 to day 3 measured after 7 days relative to untreated control. The note with it: in vivo, inhaled_or_intranasal, 168 h. Also on record: dose 14 mg/kg. It counts as organism-based. Summed up:
as §1

Series [20] relates to Influenza A virus. Nature of the series: Antiviral activity against Influenza A virus Port Chalmers/1/73 (H3N2) infected in ferret assessed as reduction in rectal temperature at 7 to 14 mg/kg administered intranasally 7 times on day 0 and 9 times on day 1 to day 3 relative to untreated control. Type of series: functional. The note with it: dose mg/kg 7-14. The gist of the method:
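Ferrets (700–1500 g), three per group, infected intranasally on day 0 with influenza A/Port Chalmers/1/73 (H3N2). Dosed 0.2 mL of 50 mg/mL solution in distilled water by intranasal instillation, unanaesthetized, starting 2 h post-infection and repeated hourly. Untreated and ribavirin-treated groups served as controls. Rectal temperature readings >39.5 °C and >40.0 °C were counted on days +1 to +4.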

The test system of series [21] is Influenza A virus. Nature of the series: Antiviral activity against Influenza A virus Port Chalmers/1/73 (H3N2) infected in ferret assessed as reduction in viral excretion by measuring hemagglutination units per ml at 7 mg/kg administered intranasally 7 times on day 0 and 9 times on day 1 to day 3 measured on day 3 relative to untreated control. It counts as functional. Summed up: as §2

Series [22] deals with Influenza A virus. Nature of the series: Antiviral activity against Influenza A virus Port Chalmers/1/73 (H3N2) infected in ferret assessed as reduction in viral excretion by measuring hemagglutination units per ml at 7 mg/kg administered intranasally 7 times on day 0 and 9 times on day 1 to day 2 measured on day 2 relative to untreated control. It counts as functional. The gist of the method: as §2

Series [23] relates to Influenza A virus. Nature of the series: Antiviral activity against Influenza A virus Port Chalmers/1/73 (H3N2) infected in ferret assessed as reduction in viral excretion by measuring hemagglutination units per ml at 7 mg/kg administered intranasally 7 times on day 0 and 9 times on day 1 to day 3 measured on day 4 relative to untreated control. It counts as functional. Summed up:
as §2

The test system of series [24] is Influenza A virus. Kind of series: Antiviral activity against Influenza A virus Port Chalmers/1/73 (H3N2) infected in ferret assessed as reduction in viral excretion by measuring hemagglutination units per ml at 14 mg/kg administered intranasally 7 times on day 0 and 9 times on day 1 to day 2 measured on day 2 relative to untreated control. It counts as functional. The gist of the method: as §2

In series [25] the test system is Influenza A virus. Kind of series: Antiviral activity against Influenza A virus Port Chalmers/1/73 (H3N2) infected in ferret assessed as reduction in viral excretion by measuring hemagglutination units per ml at 14 mg/kg administered intranasally 7 times on day 0 and 9 times on day 1 to day 3 measured on day 3 relative to untreated control. It counts as functional. Summed up: as §2

Series [26] concerns Influenza A virus. Kind of series: Antiviral activity against Influenza A virus Port Chalmers/1/73 (H3N2) infected in ferret assessed as reduction in viral excretion by measuring hemagglutination units per ml at 14 mg/kg administered intranasally 7 times on day 0 and 9 times on day 1 to day 3 measured on day 4 relative to untreated control. It counts as functional. The gist of the method: as §2

A short description of series [27]: Cytotoxicity against MDCK cells infected with Influenza A virus Port Chalmers/1/73 (H3N2) after 3 days by carbol fuchsin staining-based assay. It counts as cell-based, Canis lupus familiaris. The note with it: dog. The gist of the method:
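MDCK monolayers infected with influenza had compound in the agar overlay and were incubated 3 days at 33 °C. Monolayers were stained with carbol fuchsin or neutral red. MCC is the lowest concentration causing morphological cell abnormalities.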

As to `CNC1=NC(=O)C(C(C)c2cn(C(=O)OCC(C)(C)N(C)C)c3ccccc23)S1.Cl` (racemic), the Activity was -3.3% with Mustela putorius furo [1]; -0.4% in the series on Mustela putorius furo [2]; -3.2% in the series with Mustela putorius furo [3]; less than 4 HAU/ml in the series on Influenza A virus [5]; less than 4 HAU/ml in the series with Influenza A virus [6]; less than 4 HAU/ml in the series on Influenza A virus [7]. For the same compound, the Activity in the series on Influenza A virus [8], in the series on Influenza A virus [9], with Influenza A virus [10], in the series with Influenza A virus [11] and in the series with Influenza A virus [12] was less than 4 HAU/ml throughout. In addition, the T with Influenza A virus [4] is greater than 40 °C. In [13], the solubility entry was “soluble”. The Stability entry in series [14] and in series [15] was “Unstable” in each case.

Regarding `NC(=O)c1ncn([C@@H]2O[C@H](CO)[C@@H](O)[C@H]2O)n1` [RIBAVIRIN], the zone of inhibition at 1000 µg/mL in the series on Influenza A virus [16] was determined as 30 mm. Further, in the series with Influenza A virus [17], the PDD50 is 2 µg/mL. The Activity in the series with Mustela putorius furo [18] is recorded as -4.5%; in the series with Mustela putorius furo [19] it was -22.2%; in the series on Mustela putorius furo [1] it was -20.1%; with Influenza A virus [21], less than 4 HAU/ml; in the series on Influenza A virus [22], less than 4 HAU/ml; with Influenza A virus [23], less than 4 HAU/ml. The Activity in the series with Influenza A virus [5] is recorded as less than 4 HAU/ml; with Influenza A virus [6], 12 HAU/ml; with Influenza A virus [7] it was less than 4 HAU/ml; in the series with Influenza A virus [24] it was less than 4 HAU/ml; with Influenza A virus [25], less than 4 HAU/ml; in the series on Influenza A virus [26], less than 4 HAU/ml. Besides, the T in the series with Influenza A virus [20] is greater than 39.5 °C. The compound also came in with an MCC at 72 h in series [27] greater than 100 µg/mL.
